Drawing on ChEMBL document CHEMBL1759892 (Bioorg Med Chem Lett, 2011), this text covers IC50, Activity and Ki for 17 molecules.

The target of one data set is Cytochrome P450 2C9 (Homo sapiens, UniProt P11712). Description: Inhibition of CYP2C9. Format: ADME.
The next data set addresses Cytochrome P450 2C19 (Homo sapiens, UniProt P33261). Description: Inhibition of CYP2C19. The format is ADME.
A further data set concerns the target Cytochrome P450 2D6 (Homo sapiens, UniProt P10635). Description: Inhibition of CYP2D6. Format: ADME.
For another data set, the target named is Cytochrome P450 3A4 (Homo sapiens, UniProt P08684). Description: Inhibition of CYP3A4. The format is ADME.
Chain of Cytochrome P450 3A4 (P08684 whole entry): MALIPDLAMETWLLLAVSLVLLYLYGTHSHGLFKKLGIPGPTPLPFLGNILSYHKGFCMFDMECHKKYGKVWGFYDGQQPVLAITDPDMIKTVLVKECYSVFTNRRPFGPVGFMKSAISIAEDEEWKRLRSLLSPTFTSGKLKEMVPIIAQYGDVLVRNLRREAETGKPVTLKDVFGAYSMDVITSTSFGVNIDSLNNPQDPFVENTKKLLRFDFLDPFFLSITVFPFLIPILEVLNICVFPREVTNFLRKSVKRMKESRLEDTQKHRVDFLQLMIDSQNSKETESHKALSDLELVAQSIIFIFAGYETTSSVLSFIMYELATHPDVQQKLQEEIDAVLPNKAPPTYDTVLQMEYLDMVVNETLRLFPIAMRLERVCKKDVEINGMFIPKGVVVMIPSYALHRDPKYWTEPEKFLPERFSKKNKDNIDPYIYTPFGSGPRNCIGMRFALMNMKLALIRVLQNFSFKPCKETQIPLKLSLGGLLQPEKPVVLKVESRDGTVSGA
In data set [1] the target is Voltage-gated inwardly rectifying potassium channel KCNH2 (Homo sapiens, UniProt Q12809). Description: Inhibition of human ERG.
Chain of Voltage-gated inwardly rectifying potassium channel KCNH2 (Q12809 whole entry): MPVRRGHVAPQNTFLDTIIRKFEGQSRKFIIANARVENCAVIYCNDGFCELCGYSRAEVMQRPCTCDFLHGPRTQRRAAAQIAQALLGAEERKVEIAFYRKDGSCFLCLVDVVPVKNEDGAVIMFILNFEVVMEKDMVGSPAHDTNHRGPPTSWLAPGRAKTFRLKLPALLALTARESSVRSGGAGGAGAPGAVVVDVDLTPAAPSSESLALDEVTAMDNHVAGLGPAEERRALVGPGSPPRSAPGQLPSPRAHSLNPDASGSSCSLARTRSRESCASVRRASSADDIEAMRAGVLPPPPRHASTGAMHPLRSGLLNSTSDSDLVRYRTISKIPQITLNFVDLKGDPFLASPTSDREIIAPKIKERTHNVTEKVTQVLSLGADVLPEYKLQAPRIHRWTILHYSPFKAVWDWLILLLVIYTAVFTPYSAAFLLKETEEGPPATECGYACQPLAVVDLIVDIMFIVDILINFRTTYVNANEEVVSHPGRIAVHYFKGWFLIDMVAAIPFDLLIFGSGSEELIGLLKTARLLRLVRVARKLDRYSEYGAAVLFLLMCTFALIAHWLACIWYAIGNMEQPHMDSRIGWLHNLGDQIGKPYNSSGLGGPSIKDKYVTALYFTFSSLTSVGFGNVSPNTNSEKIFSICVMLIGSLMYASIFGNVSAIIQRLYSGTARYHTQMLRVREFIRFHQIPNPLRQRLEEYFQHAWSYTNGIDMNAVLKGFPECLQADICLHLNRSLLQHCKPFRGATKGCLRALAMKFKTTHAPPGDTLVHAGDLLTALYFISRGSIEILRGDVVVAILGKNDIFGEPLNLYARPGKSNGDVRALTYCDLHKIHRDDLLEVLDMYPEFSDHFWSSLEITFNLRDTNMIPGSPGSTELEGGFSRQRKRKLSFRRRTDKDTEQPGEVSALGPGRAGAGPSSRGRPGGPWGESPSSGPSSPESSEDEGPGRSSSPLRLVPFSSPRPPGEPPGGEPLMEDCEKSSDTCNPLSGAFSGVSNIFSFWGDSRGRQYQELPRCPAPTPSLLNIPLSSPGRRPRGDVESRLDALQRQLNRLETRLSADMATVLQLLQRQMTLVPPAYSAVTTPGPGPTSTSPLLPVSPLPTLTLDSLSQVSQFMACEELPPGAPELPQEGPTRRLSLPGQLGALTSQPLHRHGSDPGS
The next data set deals with Salmonella typhimurium. Description: Genotoxicity in Salmonella Typhimurium by Ames test in presence of S9 fraction. Format: toxicity, organism-based. As to conditions: salmonella enterica subsp. enterica serovar typhimurium.
The target in data set [2] is T1, Adenosine receptor A2b (Homo sapiens, UniProt P29275).
T1 sequence (P29275 whole entry): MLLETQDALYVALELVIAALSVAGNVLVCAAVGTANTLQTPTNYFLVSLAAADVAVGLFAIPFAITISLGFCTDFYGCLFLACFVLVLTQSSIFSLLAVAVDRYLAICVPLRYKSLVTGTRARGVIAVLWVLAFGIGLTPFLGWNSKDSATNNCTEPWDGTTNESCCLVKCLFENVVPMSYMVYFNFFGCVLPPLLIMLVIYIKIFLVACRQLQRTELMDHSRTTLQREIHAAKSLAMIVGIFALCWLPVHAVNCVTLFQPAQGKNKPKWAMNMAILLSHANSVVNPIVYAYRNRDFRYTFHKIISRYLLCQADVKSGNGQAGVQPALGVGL
Description: Inhibition of human adenosine A2B receptor expressed in CHO cells assessed as decrease in cellular cAMP level after 20 to 25 mins. The format is functional, cell-based.

A further data set concerns the target T2, Adenosine receptor A1 (Homo sapiens, UniProt P30542).
T2 sequence (P30542 whole entry): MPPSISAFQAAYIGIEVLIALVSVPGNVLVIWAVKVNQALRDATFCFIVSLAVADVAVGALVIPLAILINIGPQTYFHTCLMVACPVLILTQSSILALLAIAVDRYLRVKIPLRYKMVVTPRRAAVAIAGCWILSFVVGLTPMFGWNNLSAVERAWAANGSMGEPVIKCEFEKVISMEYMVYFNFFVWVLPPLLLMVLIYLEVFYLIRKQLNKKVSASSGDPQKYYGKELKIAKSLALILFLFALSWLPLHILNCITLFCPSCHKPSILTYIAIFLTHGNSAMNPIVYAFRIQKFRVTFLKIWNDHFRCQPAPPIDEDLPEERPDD
The data set can be described thus: Displacement of [3H]-DPCPX from human adenosine A1 receptor after 1 hr. In short, it runs like this:
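Human A1 receptor membranes, diluted in HEPES 50 mM, NaCl 100 mM, MgCl2 1 mM, were incubated with [3H]-DPCPX (4.8 nM final) and test compound for 1 h at room temperature with orbital shaking. Reactions were filtered on polyethyleneimine-treated filter plates, air dried and counted by scintillation. Values given as Ki.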
Background: Displacement assays read how much labelled ligand stays bound in the presence of the test substance.

A further data set concerns the target Adenosine receptor A2a (Homo sapiens, UniProt P29274). The data set can be described thus: Displacement of [3H]ZM241385 from human adenosine A2A receptor after 1 hr.
Data set [3] has as its target T1, Adenosine receptor A2b. The data set can be described thus: Displacement of [3H]ZM241385 from human adenosine A2B receptor expressed in CHO cells after 1 hr. Format: cell-based. In outline:
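Whole CHO cells expressing human A2B were harvested mechanically at 80% confluence, frozen in aliquots and resuspended in assay buffer on the day of assay. Cells were incubated with [3H]-ZM241385 (30 nM final) and test compound for 1 h at room temperature with orbital shaking. Reactions were filtered on polyethyleneimine-treated plates and counted by scintillation. Values given as Ki.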

Chain of Adenosine receptor A2a (P29274 whole entry): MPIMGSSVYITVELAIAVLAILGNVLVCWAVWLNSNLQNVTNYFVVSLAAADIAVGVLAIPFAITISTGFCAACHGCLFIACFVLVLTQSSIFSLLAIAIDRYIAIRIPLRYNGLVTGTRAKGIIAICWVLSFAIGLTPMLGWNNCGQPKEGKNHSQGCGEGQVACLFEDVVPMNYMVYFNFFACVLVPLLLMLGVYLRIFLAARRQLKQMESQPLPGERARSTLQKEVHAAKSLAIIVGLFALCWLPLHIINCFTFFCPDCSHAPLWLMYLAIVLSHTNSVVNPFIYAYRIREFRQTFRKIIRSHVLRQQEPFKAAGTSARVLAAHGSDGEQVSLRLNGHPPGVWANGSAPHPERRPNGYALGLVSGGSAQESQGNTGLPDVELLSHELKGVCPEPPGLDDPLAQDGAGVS
Chain of Cytochrome P450 2C19 (P33261 whole entry): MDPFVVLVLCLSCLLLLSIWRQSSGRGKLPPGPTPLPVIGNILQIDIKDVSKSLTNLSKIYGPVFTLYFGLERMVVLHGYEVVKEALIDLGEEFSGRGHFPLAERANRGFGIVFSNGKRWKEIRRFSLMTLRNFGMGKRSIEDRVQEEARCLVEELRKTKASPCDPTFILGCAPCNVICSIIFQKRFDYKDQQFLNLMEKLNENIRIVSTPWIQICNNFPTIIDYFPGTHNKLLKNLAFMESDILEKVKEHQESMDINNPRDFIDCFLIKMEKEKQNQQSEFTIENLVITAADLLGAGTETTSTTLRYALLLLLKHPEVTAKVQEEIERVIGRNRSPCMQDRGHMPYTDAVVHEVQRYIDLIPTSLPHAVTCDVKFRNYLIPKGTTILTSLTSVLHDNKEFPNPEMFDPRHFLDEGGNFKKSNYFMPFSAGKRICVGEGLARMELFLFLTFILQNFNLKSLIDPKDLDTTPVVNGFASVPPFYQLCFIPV
Chain of Cytochrome P450 2D6 (P10635 whole entry): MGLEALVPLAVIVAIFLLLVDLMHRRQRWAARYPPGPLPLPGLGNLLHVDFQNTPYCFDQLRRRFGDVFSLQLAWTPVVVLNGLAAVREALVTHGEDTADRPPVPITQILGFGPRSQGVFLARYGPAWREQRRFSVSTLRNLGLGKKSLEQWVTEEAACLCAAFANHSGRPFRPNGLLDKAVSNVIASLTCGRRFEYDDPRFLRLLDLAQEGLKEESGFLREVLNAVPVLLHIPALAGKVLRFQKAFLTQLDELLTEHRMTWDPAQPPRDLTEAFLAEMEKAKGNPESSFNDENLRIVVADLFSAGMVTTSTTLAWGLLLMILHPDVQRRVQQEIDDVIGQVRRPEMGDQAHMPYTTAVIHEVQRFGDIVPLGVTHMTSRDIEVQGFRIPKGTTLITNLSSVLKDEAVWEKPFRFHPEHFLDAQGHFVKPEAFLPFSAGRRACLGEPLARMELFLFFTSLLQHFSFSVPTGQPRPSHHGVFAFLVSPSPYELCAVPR
Chain of Cytochrome P450 2C9 (P11712 whole entry): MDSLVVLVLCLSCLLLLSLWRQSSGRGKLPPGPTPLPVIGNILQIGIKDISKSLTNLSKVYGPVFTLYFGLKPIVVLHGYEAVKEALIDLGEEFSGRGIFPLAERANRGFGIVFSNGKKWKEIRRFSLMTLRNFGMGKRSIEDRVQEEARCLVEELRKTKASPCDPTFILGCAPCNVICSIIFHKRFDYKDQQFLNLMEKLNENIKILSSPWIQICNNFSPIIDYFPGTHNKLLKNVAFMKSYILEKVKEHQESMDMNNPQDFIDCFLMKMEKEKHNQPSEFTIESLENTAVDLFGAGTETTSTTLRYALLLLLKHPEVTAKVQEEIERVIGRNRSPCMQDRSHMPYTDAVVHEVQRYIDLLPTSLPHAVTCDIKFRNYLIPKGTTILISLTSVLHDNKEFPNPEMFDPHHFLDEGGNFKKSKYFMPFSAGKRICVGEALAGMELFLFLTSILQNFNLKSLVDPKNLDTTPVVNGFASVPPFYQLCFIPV

One may read the IC50 as the concentration needed to halve the response being measured. For `CCN(C(C)=O)c1ccc(OC)c2nc(NC(=O)c3ccnn3C)sc12`, the IC50 against Cytochrome P450 2C9 is over 50000 nM; against Cytochrome P450 2C19, over 50000 nM; on Cytochrome P450 2D6, over 50000 nM; at Cytochrome P450 3A4, over 50000 nM; in [1], over 100000 nM. For the same molecule, in the data set on Salmonella typhimurium, the Activity entry was “Non-toxic”.
As usually defined, the Ki is the equilibrium dissociation constant of an inhibitor or competing ligand from its target. Regarding `CCN(C(C)=O)c1ccc(OC)c2nc(NC(=O)[C@H]3CC[C@@H](NS(=O)(=O)c4cccc(C(F)(F)F)c4)CC3)sc12`, the IC50 at Adenosine receptor A2b [2] came to 16 nM. Further, the figures for the Ki on Adenosine receptor A1 and on Adenosine receptor A2a were 46 nM and 110 nM, respectively.
On to `CCN(C(C)=O)c1ccc(OC)c2nc(NC(=O)[C@@H]3CCN(S(=O)(=O)c4cccc(C(F)(F)F)c4)C3)sc12`, for which the half-maximal inhibitory concentration (IC50) on Adenosine receptor A2b [2] is 42 nM. In addition, the Ki on Adenosine receptor A1 worked out at 220 nM; at Adenosine receptor A2a, 600 nM.
`CCN(C(C)=O)c1ccc(OC)c2nc(NC(=O)[C@@H]3CCN(C(=O)c4cccc(C(F)(F)F)c4)C3)sc12`: the IC50 at Adenosine receptor A2b [2] is 14 nM. Further, the inhibitory constant (Ki) stood at 100 nM on Adenosine receptor A1, 2040 nM on Adenosine receptor A2a and 18 nM at Adenosine receptor A2b [3].
In the case of `CCN(C(C)=O)c1ccc(OC)c2nc(NC(=O)[C@H]3CCN(C(=O)c4cccc(C(F)(F)F)c4)C3)sc12`, the IC50 on Adenosine receptor A2b [2] amounted to 41 nM. For the same molecule, the results for the inhibition constant (Ki) at Adenosine receptor A1 and on Adenosine receptor A2a were 120 nM and 710 nM, respectively.
With `CCN(C(C)=O)c1ccc(OC)c2nc(NC(=O)[C@@H]3CC[C@H](NC(=O)c4cccc(C(F)(F)F)c4)C3)sc12`, the IC50 at Adenosine receptor A2b [2] is 8 nM. The Ki on Adenosine receptor A1 was found to be 61 nM; at Adenosine receptor A2a, 81 nM.
With `CCN(C(C)=O)c1ccc(OC)c2nc(NC(=O)[C@@H]3CC[C@@H](NC(=O)c4cccc(C(F)(F)F)c4)C3)sc12`, at Adenosine receptor A2b [2], the IC50 was determined as 8 nM. In addition, the Ki on Adenosine receptor A1 and at Adenosine receptor A2a was 31 nM each time.
As for `CCN(C(C)=O)c1ccc(OC)c2nc(NC(=O)[C@@H]3CCN(Cc4cccc(C(F)(F)F)c4)C3)sc12`, the half-inhibitory concentration (IC50) on Adenosine receptor A2b [2] was 72 nM.
As to `CCN(C(C)=O)c1ccc(OC)c2nc(NC(=O)C3CCN(C(=O)c4cccc(C(F)(F)F)c4)CC3)sc12`, on Adenosine receptor A2b [2], the IC50 was 17 nM. For the same molecule, the figures for the inhibition constant Ki at Adenosine receptor A1 and on Adenosine receptor A2a were 2 nM and 230 nM, respectively.
For `CCN(C(C)=O)c1ccc(OC)c2nc(NC(=O)C3CCN(S(=O)(=O)c4cccc(C(F)(F)F)c4)CC3)sc12`, the IC50 on Adenosine receptor A2b [2] was 49 nM. Also, the inhibition constant Ki stood at 78 nM on Adenosine receptor A1 and 1040 nM at Adenosine receptor A2a.
Taken in the same sequence, the figures for `CCN(C(C)=O)c1ccc(OC)c2nc(NC(=O)C3CCN(Cc4cccc(C(F)(F)F)c4)CC3)sc12` were 44 nM, 10 nM and 1000 nM.
Turning to `CCN(C(C)=O)c1ccc(OC)c2nc(NC(=O)[C@H]3CC[C@H](NC(=O)c4cccc(C(F)(F)F)c4)CC3)sc12`, the IC50 at Adenosine receptor A2b [2] is 28 nM. The Ki at Adenosine receptor A1 came out at 7 nM; at Adenosine receptor A2a, 470 nM.
Take `CCN(C(C)=O)c1ccc(OC)c2nc(NC(=O)[C@H]3CC[C@@H](NC(=O)c4cccc(C(F)(F)F)c4)CC3)sc12`: the IC50 at Adenosine receptor A2b [2] was 26 nM. Further, the inhibition constant (Ki) on Adenosine receptor A1 worked out at 20 nM; on Adenosine receptor A2a it was 52 nM.
As to `CCN(C(C)=O)c1ccc(OC)c2nc(NC(=O)N3CCC(O)(c4cccc(C(F)(F)F)c4)CC3)sc12`, the concentration for half-maximal inhibition (IC50) at Adenosine receptor A2b [2] was determined as 8 nM. The Ki is 19 nM on Adenosine receptor A1, 210 nM at Adenosine receptor A2a and 5 nM on Adenosine receptor A2b [3].
For `CCN(C(C)=O)c1ccc(OC)c2nc(NC(=O)N3CCC(c4cccc(C(F)(F)F)c4)CC3)sc12`, the concentration for half-maximal inhibition (IC50) at Adenosine receptor A2b [2] came to 18 nM. The Ki on Adenosine receptor A1 turned out to be 5 nM; at Adenosine receptor A2a, 240 nM.
With `CCN(C(C)=O)c1ccc(OC)c2nc(NC(=O)N3CCC(S(=O)(=O)c4cccc(C(F)(F)F)c4)CC3)sc12`, the IC50 at Adenosine receptor A2b [2] amounted to 20 nM. Also, the inhibition constant (Ki) was 690 nM on Adenosine receptor A1 and 530 nM on Adenosine receptor A2a.
Take `CCN(C(C)=O)c1ccc(OC)c2nc(NC(=O)[C@@H]3CC[C@H](NCc4cccc(C(F)(F)F)c4)C3)sc12` (relative stereo): the IC50 on Adenosine receptor A2b [2] was 19 nM. Besides, the figures for the inhibition constant (Ki) on Adenosine receptor A1 and at Adenosine receptor A2a were 220 nM and 180 nM, respectively.
